Screening data as filed in PubChem.
AHR activator = human AHR activation | P35869 | AHR-responsive luciferase reporter cells, luminescence | activation, % at 5 µM | 320,000 compounds, 2.5% hits | AID 2796; in the data active = activation above about 47%;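 also: 0% = vehicle wells and 100% = reference agonist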
PERK inh = blocks human PERK kinase; Q9NZJ5; 220,000 compounds, 0.17% hits; inhibition, % at 5.6 µM; CHO PERK-DD fusion, SEAP luminescence translation reporter;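 active = inhibition above the mean inhibition of all tested compounds plus 3 SD, set separately per screening campaign, cut at about 2.9% in these data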;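 also: PERK kinase domain activated by AP20187 dimerizer at 100 nM; 0% = DMSO with dimerizer and 100% = rapamycin at 8.4 µM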
Target sequence (Q9NZJ5 whole entry, looked up, the tested form may be a part): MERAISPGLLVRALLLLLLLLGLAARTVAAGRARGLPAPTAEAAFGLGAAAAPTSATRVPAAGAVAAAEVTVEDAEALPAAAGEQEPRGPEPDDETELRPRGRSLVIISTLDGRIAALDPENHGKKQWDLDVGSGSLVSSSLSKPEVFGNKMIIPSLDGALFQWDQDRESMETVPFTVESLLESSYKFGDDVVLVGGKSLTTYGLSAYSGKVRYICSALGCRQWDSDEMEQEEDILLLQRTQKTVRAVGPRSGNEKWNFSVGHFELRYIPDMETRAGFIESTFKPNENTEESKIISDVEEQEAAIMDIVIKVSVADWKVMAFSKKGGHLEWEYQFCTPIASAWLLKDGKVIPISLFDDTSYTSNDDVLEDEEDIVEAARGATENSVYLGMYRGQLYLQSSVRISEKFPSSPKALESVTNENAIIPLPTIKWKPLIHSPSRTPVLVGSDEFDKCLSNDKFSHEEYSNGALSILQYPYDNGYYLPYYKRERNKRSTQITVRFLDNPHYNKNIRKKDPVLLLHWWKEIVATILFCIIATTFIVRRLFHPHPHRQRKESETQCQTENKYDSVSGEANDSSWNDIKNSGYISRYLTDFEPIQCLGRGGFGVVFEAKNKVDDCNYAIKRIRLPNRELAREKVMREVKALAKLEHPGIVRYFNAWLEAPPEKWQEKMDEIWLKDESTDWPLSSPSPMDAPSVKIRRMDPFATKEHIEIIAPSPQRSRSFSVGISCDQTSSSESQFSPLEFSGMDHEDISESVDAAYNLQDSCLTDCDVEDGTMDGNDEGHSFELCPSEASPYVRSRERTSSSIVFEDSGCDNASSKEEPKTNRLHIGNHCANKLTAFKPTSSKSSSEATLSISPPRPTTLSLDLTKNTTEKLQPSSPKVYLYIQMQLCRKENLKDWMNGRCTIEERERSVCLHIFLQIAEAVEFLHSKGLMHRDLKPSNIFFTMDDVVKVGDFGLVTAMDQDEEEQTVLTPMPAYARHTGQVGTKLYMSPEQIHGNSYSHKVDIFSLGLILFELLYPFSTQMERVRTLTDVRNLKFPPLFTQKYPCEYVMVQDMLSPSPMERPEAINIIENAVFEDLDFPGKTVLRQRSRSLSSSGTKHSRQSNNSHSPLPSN
MDM2 E3 inh = Mdm2 E3 ligase (human) inhibition; Q00987; cell-based MDM2 ubiquitination luciferase reporter, 2 h; 0 = plate control, 100 = twice control, blank-subtracted; signal enhancement, % at 5 µM; 210,000 compounds, 0.11% hits; AID 1230;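 active = signal enhancement of 30% or more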;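 also: luminescence tracks abundance of the self-degrading MDM2-luciferase fusion protein; higher signal means inhibition of MDM2 E3 ligase activity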
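System: stable MDM2–luciferase fusion reporter cells / Input: 2000 cells seeded into each well / Schedule: 4 h settle plus 2 h compound, 37 °C / Compound: single-point 5 µM / Buffer or medium: cells held in DMEM / Benchmarks: control and blank well means / Evaluation: percent signal gain over controls, blank-subtracted / Measured by: luciferase luminescence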
NF-kB neuron act = NF-kB expression increase, human neuronal cells | NF-kB reporter expression; hits give high values | fold change at 12.5 µM | 190,000 compounds, 1.6% hits | AID 1239; in the data active = fold change above about 3.3
STAT1 activator = STAT1 signaling activation | 200,000 compounds, 2.6% hits | activation (% of control), % at 5.5 µM | NIH 3T3 STAT1-luciferase reporter, IFN-gamma, luminescence; 100% = IFN-gamma alone, no compound | AID 932;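 active = activation above the screen-wide mean activation plus 3 SD, cut at about 130% in these data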;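 also: raw ratio to IFN-gamma control signal so 100% means no change and 0% no light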
APP 5'UTR act = APP 5'UTR luciferase reporter activation; SH-SY5Y APP 5'UTR luciferase reporter, luminescence; zero percent = DMSO vehicle wells; activation, % at 2 µM; 190,000 compounds, 1% hits;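 active = activation above a set limit, based on mean plus 3 SD of controls, cut at about 140% in these data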
An asterisk follows results filed as active; . = not tested or not shown. A selection: hits, their analogues and other compounds. The true share with any hit is near 4.5%.

SMILES	AHR activator	PERK inh	MDM2 E3 inh	NF-kB neuron act	STAT1 activator	APP 5'UTR act
COc1ccccc1C(=O)NC(=S)Nc1cccnc1Cl	75.0*	.	.	.	.	.
COC(=O)c1ccc(COc2ccccc2OC)o1	0.2	.	.	.	.	.
Cn1cccc1C(=O)C(=O)Nc1cc(Cl)cc(Cl)c1	2.4	1.1	-10.5	2.14	122.3	21.5
CN(Cc1ccccc1)C(=O)c1cc2cc(F)ccc2[nH]1	62.4*	.	.	.	.	.
COc1ccc(-n2ncc3c(NCCCN4CCOCC4)ncnc32)cc1	3.6	-0.7	-11.8	0.74	135.1*	84.7
CSc1cccc(NC(=O)Nc2nc3c(C)cccc3s2)c1	119.0*	0.6	-7.7	.	.	.
O=C(OCCNc1ccc(C(F)(F)F)cc1[N+](=O)[O-])c1cc2ccccc2oc1=O	2.4	-0.7	6.1	.	.	.
O=C(/C(Cl)=C/Nc1ccc(Br)cn1)C(F)(F)F	-1.2	0.3	-1.4	1.37	101.6	22.2
O=C(Nc1nnc(C2CC2)s1)c1ccncc1	13.0	0.5	9.7	1.34	96.7	4.2
Cc1cc(NC(=O)Nc2ccc(Cl)c(Cl)c2)no1	14.1	.	.	.	.	.
Cc1ccc(S(=O)(=O)NCC(=O)OCC(=O)Nc2ccc3c(c2)OCCO3)cc1	-0.7	.	.	.	.	.
O=C(Nc1ccccc1F)c1ccc(CSc2ncccn2)cc1	-1.0	-0.1	-31.2	3.08	137.8*	155.1*
Cn1ncc(Br)c1C(=O)Nc1ccc(Br)cn1	174.8*	0.7	5.1	1.34	102.6	3.7
O=C(Nc1cc(C(F)(F)F)ccc1-n1cncn1)c1cn2ccccc2n1	77.9*	.	.	.	.	.
Nc1nc(-c2cccnc2)nn1C(=O)c1ccc(F)cc1	.	2.7	-8.7	1.58	101.5	8.8
CCC(=O)Nc1cc(-c2nn3c(C)nnc3s2)ccc1C	23.2	-0.6	-13.8	0.94	101.8	-0.5
Cc1nc(-c2coc3cc(OCC(=O)O)ccc3c2=O)cs1	-14.7	1.2	-43.0	0.84	79.0	-0.5
CN1C(=O)C(O)(CC(=O)c2cccnc2)c2ccccc21 (stereo unspecified)	1.5	0.3	.	1.29	112.2	-7.8
COc1ccc2c(=O)c(-c3nc(C)cs3)coc2c1	21.5	-0.5	-53.9	5.89*	119.6	96.5
CCc1nnc(NS(=O)(=O)c2ccc(N3C(=O)c4ccc(C(=O)O)cc4C3=O)cc2)s1	1.4	0.5	-24.1	1.08	95.8	20.1
O=C(Cc1ccc([N+](=O)[O-])cc1)Nc1nnc(C2CC2)s1	6.7	0.2	8.8	1.19	97.8	7.3
COC(c1ccccc1)c1nnc(CCC(=O)N(C)Cc2cccc(-n3cccn3)c2)o1 (stereo unspecified)	5.0	-0.1	-12.2	2.44	131.3*	39.2
Cc1c(C(=O)Nc2ccc(C(F)(F)F)cc2)sc2ncn(CC(=O)N3CCN(c4ccccn4)CC3)c(=O)c12	33.4	.	.	.	.	.
O=C1OC(Cc2ccccn2)C(=O)C1=C1SCCS1 (stereo unspecified)	60.0*	0.4	4.0	1.46	98.7	9.4
CC1=NC(=O)C(N=Nc2cccc(O)c2)N1c1ccccc1 (stereo unspecified)	28.7	0.9	-11.6	4.22*	113.3	108.9
SMILES	AHR activator	PERK inh	MDM2 E3 inh	NF-kB neuron act	STAT1 activator	APP 5'UTR act
COc1ccccc1Nc1nc2c(C)cccc2cc1C#N	4.2	0.6	1.3	0.97	106.3	-0.5
CCC1CCc2c(sc(NC(=O)c3ccco3)c2C(N)=O)C1 (stereo unspecified)	11.9	-0.1	-2.6	2.62	130.6*	83.9
COc1ccc(-c2cc(C(=O)NC3=NCCS3)c3ccccc3n2)cc1OC	66.8*	0.4	-15.6	0.51	114.4	-11.4
OCC[C@H]1C[C@H](O)[C@@H](O)[C@]2(Cc3ccccc3CCO2)O1	0.2	.	.	.	.	.
O=C(Nc1ccc2cn[nH]c2c1)c1c(Cl)cccc1Cl	20.9	0.1	-19.1	0.88	95.2	12.1
CC(C)n1c(SCC(=O)NC2CCCCC2)nnc1-c1ccco1	-0.8	.	.	.	.	.
CC(=O)N1c2ccc(S(=O)(=O)N(C)CC(=O)NC3CCCCC3C)cc2CC1C (stereo unspecified)	3.5	.	.	.	.	.
CSc1nc2ccc(NC(=O)c3ccc(F)c(F)c3)cc2s1	0.8	0.2	-6.1	2.39	140.0*	48.7
O=[N+]([O-])c1ccc(Oc2cccc3cccnc23)c([N+](=O)[O-])c1	53.1*	0.4	-8.8	1.16	86.7	7.9
COc1ccc(C(=O)N(C)C2CCCc3ccccc32)cc1OC1CCN(C(C)C)CC1 (stereo unspecified)	2.6	.	.	.	.	.
c1ccc2c(c1)oc1c(N3CCOCC3)ncnc12	72.6*	0.0	-8.3	1.51	105.2	-5.9
O=C(O)CC(Cc1ccccc1)C(=O)NCC12CC3CC(CC(C3)C1)C2 (stereo unspecified)	1.2	3.2*	-17.6	1.07	105.0	6.5
N#C/C(=C\c1ccc(-c2ccc(C(=O)O)cc2)o1)C(=O)Nc1ccc(F)cc1	77.2*	.	.	.	.	.
CCc1nnc(NC(=O)c2cccc(OC)c2)s1	6.0	1.5	-7.2	2.71	137.2*	101.3
COc1ccc(NC(=O)c2cccnc2)cc1	-0.5	.	.	.	.	.
COc1ccc(-c2nc(N/N=C(\C)c3ccc(O)cc3)c3ccccc3n2)cc1	49.1*	-0.4	-24.5	.	.	.
Fc1cccc(/C=N/Nc2nc3ccccc3[nH]2)c1	2.1	0.0	-3.0	1.96	141.2*	132.7
COc1ccc2c(=O)c3c(=O)n(-c4ccccc4)c(-c4ccc(C)cc4)nc3oc2c1	11.6	-0.3	8.0	.	.	.
COc1ccc(NC(=O)Nc2ccon2)c(OC)c1	56.4*	0.2	-13.4	1.02	105.3	-6.7
CC(O)(C#CCN1CCCCCC1)c1ccccc1 (stereo unspecified)	65.9*	-0.7	-0.8	1.07	99.1	-14.6
CCN1/C(=C\C(=S)Nc2ccccc2)Sc2ccccc21	9.1	0.3	-24.2	2.21	143.9*	63.2
COc1cc(NC(=O)c2cccnc2)c(Cl)cc1NC(=O)c1ccc(Cl)cc1	63.5*	.	.	.	.	.
C=CCc1ccc(OCCn2cccc2C=O)c(OC)c1	-9.4	0.3	2.2	1.73	147.4*	40.3
COc1ccc(C(=O)/C(=C/c2cccs2)c2nc3ccccc3o2)cc1	14.7	-0.3	-21.4	0.76	110.1	52.4
Nc1n[nH]c(N)c1N=Nc1ccc2c(c1)OCO2	48.1*	0.0	-25.4	1.76	132.0*	1.3
CC(=O)Nc1ccc(OCC(O)Cn2cncn2)cc1 (stereo unspecified)	0.1	.	.	.	.	.
c1ccc(-c2ccc(-c3nc(-c4ccccn4)no3)cc2)cc1	-9.1	0.9	-17.1	0.3	17.6	-46.1
Cc1ccc(Nc2nc3ccccc3n3nnnc23)cc1	51.6*	0.2	-5.2	1.21	107.5	24.5
CSCC(=O)N1CCc2ccc(NC(=O)c3ccccc3Cl)cc2C1	5.4	.	.	.	.	.
